ChEMBL document CHEMBL1125666, “In vitro evaluation of phosphocholine and quaternary ammonium containing lipids as novel anti-HIV agents” (J Med Chem, 1991)

Tests used:
[1] = test system: Human immunodeficiency virus 1; assay: In vitro inhibition of HIV-1 plaque formation; format: functional, organism-based
In short: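 HIV-1 syncytial plaque assay. CEM-SS cells in log phase, washed in PBS, 50 000 per well in serum-free RPMI-1640 on poly-L-lysine-coated wells, 30 min at 37 °C, 5% CO2. Inoculated with HIV-1 (60–90 PFU). After 60 min, overlay with or without compound at serial twofold dilutions, 0.03–20.0 μM. Second overlay on day 3. Plaques counted on day 5 to give IC50. Mean ± SD, n ≥ 3, or a single experiment.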

[2] = test system: Human immunodeficiency virus 1; assay: Differential selectivity measured as the ratio of CEM-SS cell growth IC50 vs HIV plaque formation IC50.; format: functional
In short: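 Selectivity index taken as CEM-SS growth IC50 (48 h suspension culture, [3H]thymidine uptake) divided by HIV-1 syncytial plaque IC50 (day-5 plaque count in CEM-SS monolayers, 60–90 PFU). Both IC50s come from twofold dilutions over 0.03–20.0 μM.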

[3] = test system: CEM-SS cells (Homo sapiens); assay: In vitro inhibition of CEM-SS cell growth by 50 %

Structure (SMILES) | IC50 [1] [nM] | Ratio [2] | IC50 [3] [nM]
CCCCCCCCCCCCCCCCSCC(C[N+](C)(C)CC(O)CO)OC.[Br-] (stereo not drawn) | 490 | 4.1 | 2000
CCCCCCCCCCCCCCCCOCC(CP(=O)([O-])OCC[n+]1ccccc1)OC (stereo not drawn) | 2200 | 3.5 | 7700
CCCCCCCCCCCCCCCCCCOCC[N+](C)(C)CC(O)CO.[I-] (stereo not drawn) | 200 | 14.5 | 2900
CCCCCCCCCCCCCCCCSCCOP(=O)([O-])OCC[N+](C)(C)C | 280 | 27.1 | 7600
CCCCCCCCCCCCCCCCOCC(C[n+]1ccccc1)OCC.[Br-] (stereo not drawn) | 210 | 5.2 | 1100
CCCCCCCCCCCCCCCCSCC(C[N+](C)(C)CCO)OC.[Br-] (stereo not drawn) | 370 | 5.7 | 2100
CCCCCCCCCCCCCCCCOCC(COP(=O)(O)OCCNC(C)(C)C)OCC (stereo not drawn) | > 5000 |  | 10000
CCCCCCCCCCCCCCCCOCC(COP(=O)(O)OCCNC(C)C)OCC (stereo not drawn) | > 5000 |  | 7000
CCCCCCCCCCCCCCCCCC(=O)NCCOP(=O)([O-])OCC[N+](C)(C)C | 280 | 68.7 | 19300
CCCCCCCCCCCCCCCC(=O)NCC(COP(=O)([O-])OCC[N+](C)(C)C)OC (stereo not drawn) | 930 | 26.6 | 24700
CCCCCCCCCCCCCCCC(=O)NCC(COP(=O)([O-])OCC[N+](C)(C)C)OCC (stereo not drawn) | 460 | 41.3 | 19000
CCCCCCCCCCCCCCCCOCC(CN(C)CCO)OC (stereo not drawn) | 2100 | 1.5 | 3200
CCCCCCCCCCCCCCCCOCC(COP(=O)([O-])OCC[n+]1ccccc1)OCC (stereo not drawn) | 4700 | 1.7 | 8100
CCCCCCCCCCCCCCCCCCSCC(C[N+](C)(C)CCCO)OC.[I-] (stereo not drawn) | 410 | 9.8 | 4000
CCCCCCCCCCCCCCCCCCOCC(COP(=O)([O-])OCC[N+](C)(C)C)OCC (stereo not drawn) | 270 | 11.1 | 3000
CCCCCCCCCCCCCCCCOCC(C[N+](C)(C)C)OC.[Br-] (stereo not drawn) | 520 | 2.1 | 1100

Structure (SMILES) | IC50 [1] [nM] | Ratio [2] | IC50 [3] [nM]
CCCCCCCCCCCCCCCCSCC(COP(=O)([O-])OCC[N+](C)(C)C)OCC (stereo not drawn) | 700 | 5.9 | 4100
CCCCCCCCCCCCCCCCCCNC(=O)NCC(COP(=O)([O-])OCC[N+](C)(C)C)OCC (stereo not drawn) | 570 | 13.5 | 7700
CCCCCCCCCCCCCCCCOCC[N+](C)(C)CCO.[I-] | 380 | 15.6 | 6000
CCCCCCCCCCCCCCCCCCS(=O)(=O)CC(COP(=O)([O-])OCC[N+](C)(C)C)OCC (stereo not drawn) | 1200 | 7.5 | 9000
CCCCCCCCCCCCCCCCSCC(C[N+](C)(C)C)OC.[Br-] (stereo not drawn) | 390 | 13.4 | 5300
CCCCCCCCCCCCCCCCOCC[N+](C)(C)CCCO.[I-] | 240 | 6.1 | 1500
CCCCCCCCCCCCCCCCOCC(CO)OCC (stereo not drawn) | > 5000 |  | > 20000
CCCCCCCCCCCCCCCCSCC(C[N+](C)(C)CCO)OCC.[Br-] (stereo not drawn) | 630 | 8.1 | 5100
CCCCCCCCCCCCCCCCCCCC(=O)NCC(COP(=O)([O-])OCC[N+](C)(C)C)OCC (stereo not drawn) | 160 | 29.4 | 4700
CCCCCCCCCCCCCCCCOCC(C[N+]1(CO)CCCCC1)OCC.[I-] (stereo not drawn) | 300 | 8 | 2400
CCCCCCCCCCCCCCCCCC(=O)NCC(COP(=O)([O-])OCC[N+](C)(C)C)OC (stereo not drawn) | 300 | 47.3 | 14200
CCCCCCCCCCCCCCCCCC(=O)NCC(COP(=O)([O-])OCC[N+](C)(C)C)OCC (stereo not drawn) | 160 | 84.4 | 13500
CCCCCCCCCCCCCCCCCCSCC(COP(=O)([O-])OCC[N+](C)(C)C)OC (stereo not drawn) | 490 | 7.8 | 3800
CCCCCCCCCCCCCCCCCCOCC(COP(=O)([O-])OCC[N+](C)(C)C)OC (stereo not drawn) [EDELFOSINE] | 920 | 4.3 | 4000
Cc1cn([C@H]2C[C@H](N=[N+]=[N-])[C@@H](CO)O2)c(=O)[nH]c1=O [ZIDOVUDINE] |  |  | 5600
